# Measurements reported in ChEMBL document CHEMBL1149637, “Design, synthesis, and evaluation of potential inhibitors of brassinin glucosyltransferase, a phytoalexin detoxifying enzyme from Sclerotinia sclerotiorum” (Bioorg Med Chem, 2007).
# Activity calls are given as the source filed them. No cut-off for these calls is given here.
# What was measured:
# [1] = system: Sclerotinia sclerotiorum; test: Inhibition of Sclerotina sclerotiorums brassinin glucosyl transferase assessed as percent relative activity in relative to brassinin at 0.30 mM; design: scale not given: the % may be the effect or the level left
# Summary of the method: (§1)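 Crude cell-free homogenate from clone #33 grown 7 days in PDB, induced with camalexin (0.05 mM final, 24 h). Mycelia were ground in ice-cold 50 mM Tris-HCl pH 8.0 buffer and centrifuged at 58,545g for 40 min. Inhibitor (from DMSO) was preincubated 30 min at room temperature with extract and UDPG (0.3 mM final). Brassinin (0.3 mM) was added, then 60 min incubation, EtOAc extraction and HPLC quantification of glucosylbrassinin. Protein measured by Bradford. Relative activity = specific activity vs brassinin-only control. Triplicate.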
# [2] = system: Sclerotinia sclerotiorum; test: Inhibition of Sclerotina sclerotiorums brassinin glucosyl transferase assessed as specific activity at 0.60 mM; summary of the method: as §1
# [3] = system: Sclerotinia sclerotiorum; test: Antifungal activity against Sclerotina sclerotiorum assessed as growth inhibition at 0.05 mM after 48 hrs; assay type: functional
# Summary of the method: (§2)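 S. sclerotiorum clone #33 radial growth assay: mycelial plugs (4 mm, from 3-day-old PDA plates) placed upside down in wells of minimal medium containing compound diluted from 50 mM DMSO stock. Medium-only controls contained 1% DMSO. […] Run in triplicate, at least three times.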
# [4] = system: Sclerotinia sclerotiorum; test: Inhibition of Sclerotina sclerotiorums brassinin glucosyl transferase assessed as percent relative activity in relative to brassinin at 0.60 mM; design: scale not given: the % may be the effect or the level left; summary of the method: as §1
# [5] = system: Sclerotinia sclerotiorum; test: Inhibition of Sclerotina sclerotiorums brassinin glucosyl transferase assessed as specific activity at 0.30 mM; summary of the method: as §1
# [6] = system: Sclerotinia sclerotiorum; test: Antifungal activity against Sclerotina sclerotiorum assessed as growth inhibition at 0.10 mM after 48 hrs; assay type: functional; summary of the method: as §2
# [7] = system: Sclerotinia sclerotiorum; test: Antifungal activity against Sclerotina sclerotiorum assessed as growth inhibition at 0.30 mM after 48 hrs; assay type: functional; summary of the method: as §2
# [8] = system: Sclerotinia sclerotiorum; test: Antifungal activity against Sclerotina sclerotiorum assessed as growth inhibition at 0.50 mM after 48 hrs; assay type: functional; summary of the method: as §2
# [9] = Metabolic stability assessed as half life in Sclerotina sclerotiorum at 0.10 mM; assay type: ADME, organism-based; conditions: sclerotinia sclerotiorum, Sclerotinia sclerotiorum (whole organism)
# Summary of the method: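 Four-day-old mycelial cultures in minimal medium (22 °C, 120 rpm, constant light) received inhibitor (0.050 or 0.10 mM final, in CH₃CN at 0.5% v/v). After 10 min, brassinin (0.05 mM final) was added. Samples were withdrawn over time, EtOAc-extracted and analysed by HPLC-DAD for remaining brassinin. Half-life of brassinin was compared with brassinin-only cultures. An uninoculated medium control was included.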
# [10] = system: Sclerotinia sclerotiorum; test: Antifungal activity against Sclerotina sclerotiorum assessed as growth inhibition at 0.01 mM after 48 hrs; assay type: functional
# [11] = Metabolic stability assessed as half life in Sclerotina sclerotiorum at less than 0.01 mM; assay type: ADME, organism-based; conditions: sclerotinia sclerotiorum, Sclerotinia sclerotiorum (whole organism)
# [12] = Metabolic stability assessed as half life in Sclerotina sclerotiorum; assay type: ADME, organism-based; conditions: sclerotinia sclerotiorum, Sclerotinia sclerotiorum (whole organism)
# Summary of the method: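 S. sclerotiorum clone #33 mycelial plugs were grown 4 days in minimal medium at 22 ± 1 °C, shaken at 120 rpm under constant light. Compound (0.050 or 0.10 mM final, in CH₃CN 0.5% v/v) was added, then brassinin (0.05 mM final) 10 min later. Samples taken over time were extracted with EtOAc, brassinin was measured by HPLC-DAD, and brassinin half-life was compared with brassinin-only cultures.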
# [13] = Metabolic stability assessed as half life in Sclerotina sclerotiorum at 0.03 mM; assay type: ADME, organism-based; conditions: sclerotinia sclerotiorum, Sclerotinia sclerotiorum (whole organism)
structure (smiles),measurement,setting,value
c1ccc2c(-c3nccs3)c[nH]c2c1 [CAMALEXIN],Activity,[1],63%
same,Activity (10^-10.mol/mg/min),[2],0.84
same,inhibition at 50 µM,[3],81%
same,Activity,[4],56%
same,Activity (10^-10.mol/mg/min),[5],0.95
same,inhibition at 100 µM,[6],100%
CSC(=S)NCc1coc2ccccc12,inhibition at 300 µM,[7],23%
same,Activity,[1],50%
same,Activity (10^-10.mol/mg/min),[2],0.55
same,inhibition at 500 µM,[8],45%
same,Activity,[4],37%
same,Activity (10^-10.mol/mg/min),[5],0.75
same,half-life at 100 µM,[9],9 h
same,Activity,[6],inactive
Fc1cccc2[nH]cc(-c3ccccc3)c12,Activity,[1],37%
same,Activity (10^-10.mol/mg/min),[2],0.43
same,inhibition at 50 µM,[3],100%
same,Activity,[4],29%
same,inhibition at 10 µM,[10],47%
same,Activity (10^-10.mol/mg/min),[5],0.55
c1ccc2[nH]c(-c3cscn3)nc2c1 [THIABENDAZOLE],inhibition at 500 µM,[8],93%
same,inhibition at 100 µM,[6],86%
CSC(=S)NCc1csc2ccccc12,inhibition at 300 µM,[7],63%
same,Activity,[1],81%
same,Activity (10^-10.mol/mg/min),[2],1.12
same,inhibition at 500 µM,[8],89%
same,Activity,[4],75%
same,Activity (10^-10.mol/mg/min),[5],1.22
same,inhibition at 100 µM,[6],10%
COc1ccn2ncc(CNC(=S)SC)c2c1,Activity,[1],98%
same,Activity (10^-10.mol/mg/min),[2],1.48
same,Activity,[4],99%
same,Activity (10^-10.mol/mg/min),[5],1.47
c1ccc(-c2coc3ccccc23)cc1,inhibition at 300 µM,[7],64%
same,Activity,[1],53%
same,Activity (10^-10.mol/mg/min),[2],0.63
same,inhibition at 500 µM,[8],80%
same,Activity,[4],42%
same,Activity (10^-10.mol/mg/min),[5],0.79
same,inhibition at 100 µM,[6],32%
CSC(=S)NCc1cc2ccccc2[nH]1 [ISOBRASSININ],inhibition at 300 µM,[7],100%
same,Activity,[1],42%
same,Activity (10^-10.mol/mg/min),[2],0.41
same,Activity,[4],27%
same,half-life,[11],2 h
same,Activity (10^-10.mol/mg/min),[5],0.63
same,inhibition at 100 µM,[6],48%
Fc1ccc2[nH]cc(-c3nccs3)c2c1 [5-FLUOROCAMALEXIN],inhibition at 300 µM,[7],85%
same,Activity,[1],54%
same,Activity (10^-10.mol/mg/min),[2],0.72
same,inhibition at 50 µM,[3],61%
same,Activity,[4],48%
same,Activity (10^-10.mol/mg/min),[5],0.81
same,inhibition at 100 µM,[6],70%
CSC(=S)NCc1c[nH]c2ccccc12 [BRASSININ],inhibition at 300 µM,[7],100%
same,half-life,[12],9 h
same,inhibition at 100 µM,[6],37%
COC(=O)c1cnn2ccc(OC)cc12,Activity,[7],inactive
same,Activity,[1],100%
same,Activity (10^-10.mol/mg/min),[2],1.49
same,inhibition at 500 µM,[8],20%
same,Activity,[4],100%
same,Activity (10^-10.mol/mg/min),[5],1.51
CSC(=S)NCc1c[nH]c2ncccc12,inhibition at 300 µM,[7],28%
same,Activity,[1],68%
same,Activity (10^-10.mol/mg/min),[2],0.75
same,inhibition at 500 µM,[8],65%
same,Activity,[4],50%
same,Activity (10^-10.mol/mg/min),[5],1.02
same,Activity,[6],inactive
CC(=O)Nc1cnc2ccccc2c1,Activity,[1],100%
same,Activity (10^-10.mol/mg/min),[2],1.53
same,Activity,[8],inactive
same,Activity,[4],100%
same,Activity (10^-10.mol/mg/min),[5],1.58
Fc1ccc2c(-c3ccccc3)c[nH]c2c1 [6-FLUORO-3-PHENYLINDOLE],Activity,[1],23%
same,Activity (10^-10.mol/mg/min),[2],0.2
same,inhibition at 50 µM,[3],87%
same,Activity,[4],13%
same,inhibition at 10 µM,[10],65%
same,Activity (10^-10.mol/mg/min),[5],0.34
same,half-life at 100 µM,[9],10 h
same,inhibition at 100 µM,[6],93%
CSC(=S)NCc1cc2ccccc2o1,inhibition at 300 µM,[7],100%
same,half-life at 30 µM,[13],6 h
same,Activity,[1],43%
same,Activity (10^-10.mol/mg/min),[2],0.43
same,Activity,[4],29%
same,Activity (10^-10.mol/mg/min),[5],0.64
same,inhibition at 100 µM,[6],32%
c1ccc(-c2c[nH]c3ccccc23)cc1 [3-PHENYLINDOLE],Activity,[1],23%
same,Activity (10^-10.mol/mg/min),[2],0.19
same,inhibition at 50 µM,[3],93%
same,Activity,[4],13%
same,inhibition at 10 µM,[10],78%
same,Activity (10^-10.mol/mg/min),[5],0.35
same,half-life at 100 µM,[9],10 h
same,inhibition at 100 µM,[6],100%
c1ccc(-c2cc3ccccc3[nH]2)cc1,Activity,[1],39%
same,Activity (10^-10.mol/mg/min),[2],0.59
same,Activity,[4],39%
same,Activity (10^-10.mol/mg/min),[5],0.59
Fc1ccc2c(-c3nccs3)c[nH]c2c1,Activity,[1],66%
same,Activity (10^-10.mol/mg/min),[2],1
same,Activity,[4],63%
same,Activity (10^-10.mol/mg/min),[5],0.97
